In ChEMBL document CHEMBL4261538, “Synthesis and molecular docking studies of xanthone attached amino acids as potential antimicrobial and anti-inflammatory agents” (Medchemcomm, 2017):
Values after ≈ are worked out from the molar mass of the structure shown.

Assays:
Staphylococcus aureus [1] = experiment: Antibacterial activity against Staphylococcus aureus at 25 ug/ml incubated for 24 hrs by agar well diffusion method; format: functional; conditions: read-out: DIZ
Procedure, shortened: (§1)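 Bacteria grown in nutrient broth at 37 °C for 24 h, then subcultured at room temperature. Compounds dissolved in DMSO at 5 mg mL⁻¹ and 5–20 µL added to 6 mm wells, giving 25, 50, 75, 100 µg per well. Gentamicin was the positive control and DMSO the negative control. Plates held at 37 °C for 24 h, then inhibition zone diameter (mm) measured. Values are means of three determinations.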

Staphylococcus aureus [2] = experiment: Antibacterial activity against Staphylococcus aureus at 50 ug/ml incubated for 24 hrs by agar well diffusion method; format: functional; conditions: read-out: DIZ; procedure, shortened: as §1
Staphylococcus aureus [3] = experiment: Antibacterial activity against Staphylococcus aureus at 75 ug/ml incubated for 24 hrs by agar well diffusion method; format: functional; conditions: read-out: DIZ; procedure, shortened: as §1
Staphylococcus aureus [4] = experiment: Antibacterial activity against Staphylococcus aureus at 100 ug/ml incubated for 24 hrs by agar well diffusion method; format: functional; conditions: read-out: DIZ; procedure, shortened: as §1
Bacillus subtilis [5] = experiment: Antibacterial activity against Bacillus subtilis at 25 ug/ml incubated for 24 hrs by agar well diffusion method; format: functional; conditions: read-out: DIZ; procedure, shortened: as §1
Bacillus subtilis [6] = experiment: Antibacterial activity against Bacillus subtilis at 50 ug/ml incubated for 24 hrs by agar well diffusion method; format: functional; conditions: read-out: DIZ; procedure, shortened: as §1
Bacillus subtilis [7] = experiment: Antibacterial activity against Bacillus subtilis at 75 ug/ml incubated for 24 hrs by agar well diffusion method; format: functional; conditions: read-out: DIZ; procedure, shortened: as §1
Bacillus subtilis [8] = experiment: Antibacterial activity against Bacillus subtilis at 100 ug/ml incubated for 24 hrs by agar well diffusion method; format: functional; conditions: read-out: DIZ; procedure, shortened: as §1
Escherichia coli [9] = experiment: Antibacterial activity against Escherichia coli at 25 ug/ml incubated for 24 hrs by agar well diffusion method; format: functional; conditions: read-out: DIZ; procedure, shortened: as §1
Escherichia coli [10] = experiment: Antibacterial activity against Escherichia coli at 50 ug/ml incubated for 24 hrs by agar well diffusion method; format: functional; conditions: read-out: DIZ; procedure, shortened: as §1
Escherichia coli [11] = experiment: Antibacterial activity against Escherichia coli at 75 ug/ml incubated for 24 hrs by agar well diffusion method; format: functional; conditions: read-out: DIZ; procedure, shortened: as §1
Escherichia coli [12] = experiment: Antibacterial activity against Escherichia coli at 100 ug/ml incubated for 24 hrs by agar well diffusion method; format: functional; conditions: read-out: DIZ; procedure, shortened: as §1
Klebsiella pneumoniae [13] = experiment: Antibacterial activity against Klebsiella pneumoniae at 25 ug/ml incubated for 24 hrs by agar well diffusion method; format: functional; conditions: read-out: DIZ; procedure, shortened: as §1
Klebsiella pneumoniae [14] = experiment: Antibacterial activity against Klebsiella pneumoniae at 50 ug/ml incubated for 24 hrs by agar well diffusion method; format: functional; conditions: read-out: DIZ; procedure, shortened: as §1
Klebsiella pneumoniae [15] = experiment: Antibacterial activity against Klebsiella pneumoniae at 75 ug/ml incubated for 24 hrs by agar well diffusion method; format: functional; conditions: read-out: DIZ; procedure, shortened: as §1
Klebsiella pneumoniae [16] = experiment: Antibacterial activity against Klebsiella pneumoniae at 100 ug/ml incubated for 24 hrs by agar well diffusion method; format: functional; conditions: read-out: DIZ; procedure, shortened: as §1
Aspergillus niger [17] = experiment: Antifungal activity against Aspergillus niger at 25 ug/ml incubated for 48 hrs by agar well diffusion method; format: functional; conditions: read-out: DIZ
Procedure, shortened: (§2)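 Compounds dissolved in DMSO at 5 mg mL⁻¹ and 5–20 µL added to 6 mm wells, giving 25, 50, 75, 100 µg per well. Bavistin was the positive control and DMSO the negative control. Plates incubated at 28 °C for 48 h, then inhibition zone diameter (mm) measured. Values are means of three determinations.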

Aspergillus niger [18] = experiment: Antifungal activity against Aspergillus niger at 50 ug/ml incubated for 48 hrs by agar well diffusion method; format: functional; conditions: read-out: DIZ; procedure, shortened: as §2
Aspergillus niger [19] = experiment: Antifungal activity against Aspergillus niger at 75 ug/ml incubated for 48 hrs by agar well diffusion method; format: functional; conditions: read-out: DIZ; procedure, shortened: as §2
Aspergillus niger [20] = experiment: Antifungal activity against Aspergillus niger at 100 ug/ml incubated for 48 hrs by agar well diffusion method; format: functional; conditions: read-out: DIZ; procedure, shortened: as §2
Candida albicans [21] = experiment: Antifungal activity against Candida albicans at 25 ug/ml incubated for 48 hrs by agar well diffusion method; format: functional; conditions: read-out: DIZ; procedure, shortened: as §2
Candida albicans [22] = experiment: Antifungal activity against Candida albicans at 50 ug/ml incubated for 48 hrs by agar well diffusion method; format: functional; conditions: read-out: DIZ; procedure, shortened: as §2
Candida albicans [23] = experiment: Antifungal activity against Candida albicans at 75 ug/ml incubated for 48 hrs by agar well diffusion method; format: functional; conditions: read-out: DIZ; procedure, shortened: as §2
Candida albicans [24] = experiment: Antifungal activity against Candida albicans at 100 ug/ml incubated for 48 hrs by agar well diffusion method; format: functional; conditions: read-out: DIZ; procedure, shortened: as §2
Fusarium oxysporum [25] = experiment: Antifungal activity against Fusarium oxysporum at 25 ug/ml incubated for 48 hrs by agar well diffusion method; format: functional; conditions: read-out: DIZ; procedure, shortened: as §2
Fusarium oxysporum [26] = experiment: Antifungal activity against Fusarium oxysporum at 50 ug/ml incubated for 48 hrs by agar well diffusion method; format: functional; conditions: read-out: DIZ; procedure, shortened: as §2
Fusarium oxysporum [27] = experiment: Antifungal activity against Fusarium oxysporum at 75 ug/ml incubated for 48 hrs by agar well diffusion method; format: functional; conditions: read-out: DIZ; procedure, shortened: as §2
Fusarium oxysporum [28] = experiment: Antifungal activity against Fusarium oxysporum at 100 ug/ml incubated for 48 hrs by agar well diffusion method; format: functional; conditions: read-out: DIZ; procedure, shortened: as §2
Staphylococcus aureus [29] = experiment: Antibacterial activity against Staphylococcus aureus incubated for 24 hrs by microdilution method; format: functional
Bacillus subtilis [30] = experiment: Antibacterial activity against Bacillus subtilis incubated for 24 hrs by microdilution method; format: functional
Escherichia coli [31] = experiment: Antibacterial activity against Escherichia coli incubated for 24 hrs by microdilution method; format: functional
Klebsiella pneumoniae [32] = experiment: Antibacterial activity against Klebsiella pneumoniae incubated for 24 hrs by microdilution method; format: functional
Aspergillus niger [33] = experiment: Antifungal activity against Aspergillus niger incubated for 48 to 72 hrs by microdilution method; format: functional
Procedure, shortened: (§3)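 Sabouraud agar plates inoculated with fungal suspension at 10⁵ CFU mL⁻¹ plus serially diluted compounds and bavistin reference, both in DMSO. Incubated at 25 °C for 48–72 h. MIC is the lowest concentration completely inhibiting growth. Values are means of three determinations.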

Candida albicans [34] = experiment: Antifungal activity against Candida albicans incubated for 48 to 72 hrs by microdilution method; format: functional; procedure, shortened: as §3
Fusarium oxysporum [35] = experiment: Antifungal activity against Fusarium oxysporum incubated for 48 to 72 hrs by microdilution method; format: functional; procedure, shortened: as §3
Staphylococcus aureus [36] = experiment: Induction of cell membrane damage in Staphylococcus aureus assessed as cell content leakage at MIC by spectrophotometric method; format: functional, organism-based; conditions: TDE = time-dependent effect
Procedure, shortened: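 Log-phase S. aureus inoculated into 0.1% sterile peptone water, with an untreated control, and held at 37 °C for 0, 30, 60 and 120 min. 1 mL of broth centrifuged and supernatant OD read at 260 nm to measure released DNA. Run in triplicate, repeated three times.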

Erythrocyte = experiment: Anti-inflammatory activity in human RBC assessed as inhibition of hypotonic solution-induced hemolysis after 10 mins by spectrophotometric method; format: functional, cell-based
Procedure, shortened: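 Human blood (heparinized) washed with 0.9% saline, packed cells made into a 40% v/v stock in isotonic phosphate buffer (154 mM NaCl, 10 mM sodium phosphate, pH 7.4). Stock RBC mixed with hypotonic buffer (50 mM NaCl, 10 mM phosphate, pH 7.4) plus sample at 20–100 µg mL⁻¹.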

## CC(C)(C)OC(=O)N1CCC[C@H]1C(=O)Oc1ccc2c(=O)c3ccccc3oc2c1
Staphylococcus aureus [1]
  zone of inhibition at 25 µg/mL: 17 mm
Staphylococcus aureus [2]
  zone of inhibition at 50 µg/mL: 24 mm
Staphylococcus aureus [3]
  zone of inhibition at 75 µg/mL: 29 mm
Staphylococcus aureus [4]
  zone of inhibition at 100 µg/mL: 33 mm
Bacillus subtilis [5]
  zone of inhibition at 25 µg/mL: 15 mm
Bacillus subtilis [6]
  zone of inhibition at 50 µg/mL: 24 mm
Bacillus subtilis [7]
  zone of inhibition at 75 µg/mL: 31 mm
Bacillus subtilis [8]
  zone of inhibition at 100 µg/mL: 35 mm
Escherichia coli [9]
  zone of inhibition at 25 µg/mL: 17 mm
Escherichia coli [10]
  zone of inhibition at 50 µg/mL: 26 mm
Escherichia coli [11]
  zone of inhibition at 75 µg/mL: 31 mm
Escherichia coli [12]
  zone of inhibition at 100 µg/mL: 36 mm
Klebsiella pneumoniae [13]
  zone of inhibition at 25 µg/mL: 13 mm
Klebsiella pneumoniae [14]
  zone of inhibition at 50 µg/mL: 21 mm
Klebsiella pneumoniae [15]
  zone of inhibition at 75 µg/mL: 27 mm
Klebsiella pneumoniae [16]
  zone of inhibition at 100 µg/mL: 32 mm
Aspergillus niger [17]
  zone of inhibition at 25 µg/mL: 17 mm
Aspergillus niger [18]
  zone of inhibition at 50 µg/mL: 24 mm
Aspergillus niger [19]
  zone of inhibition at 75 µg/mL: 30 mm
Aspergillus niger [20]
  zone of inhibition at 100 µg/mL: 33 mm
Candida albicans [21]
  zone of inhibition at 25 µg/mL: 16 mm
Candida albicans [22]
  zone of inhibition at 50 µg/mL: 22 mm
Candida albicans [23]
  zone of inhibition at 75 µg/mL: 27 mm
Candida albicans [24]
  zone of inhibition at 100 µg/mL: 34 mm
Fusarium oxysporum [25]
  zone of inhibition at 25 µg/mL: 20 mm
Fusarium oxysporum [26]
  zone of inhibition at 50 µg/mL: 24 mm
Fusarium oxysporum [27]
  zone of inhibition at 75 µg/mL: 29 mm
Fusarium oxysporum [28]
  zone of inhibition at 100 µg/mL: 35 mm
Staphylococcus aureus [29]
  MIC: 27 µg/mL (≈ 65.9 µM)
Bacillus subtilis [30]
  MIC: 26 µg/mL (≈ 63.5 µM)
Escherichia coli [31]
  MIC: 25 µg/mL (≈ 61.1 µM)
Klebsiella pneumoniae [32]
  MIC: 24 µg/mL (≈ 58.6 µM)
Aspergillus niger [33]
  MIC: 29 µg/mL (≈ 70.8 µM)
Candida albicans [34]
  MIC: 24 µg/mL (≈ 58.6 µM)
Fusarium oxysporum [35]
  MIC: 25 µg/mL (≈ 61.1 µM)
Staphylococcus aureus [36]
  Activity: Tde
Erythrocyte
  IC50: 34 µg/mL (≈ 83 µM)
